What was measured:
SNB-75 [1] = assay: Antiproliferative activity against human SNB-75 cells assessed as cell growth at 0.0001 M incubated for 48 hrs by SRB assay relative to control; format: functional; conditions: read-out: Activity
NCI-H460 = assay: Antiproliferative activity against human NCI-H460 cells assessed as cell growth inhibition by measuring lethal concentration incubated for 48 hrs by sulforhodamine B assay; format: functional; conditions: read-out: LC50 (the source's name)
NCI-H322M = assay: Antiproliferative activity against human NCI-H322M cells assessed as cell growth at 0.00000001 M incubated for 48 hrs by SRB assay relative to control; format: functional; conditions: dose 10 nM, read-out: Activity
UO-31 = assay: Antiproliferative activity against human UO-31 cells assessed as cell growth inhibition by measuring lethal concentration incubated for 48 hrs by sulforhodamine B assay; format: functional; conditions: read-out: LC50 (the source's name)
Method in brief: (§1)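 NCI-60 five-dose screen (10^-4 to 10^-8 M, 10-fold dilutions; DMSO stocks). Cells in RPMI 1640 with 5% FBS and 2 mM L-glutamine, preincubated 24 h, then exposed 48 h at 37 °C, 5% CO2. Fixed with cold TCA, stained with 0.4% SRB, absorbance read at 515 nm. Time-zero plates used as reference. LC50 taken from [(Ti-Tz)/Tz]×100 […].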

NCI-H23 = assay: Antiproliferative activity against human NCI-H23 cells assessed as cell growth at 0.00001 M incubated for 48 hrs by SRB assay relative to control; format: functional; conditions: read-out: Activity
786-0 = assay: Antiproliferative activity against human 786-0 cells assessed as cell growth at 0.00000001 M incubated for 48 hrs by SRB assay relative to control; format: functional; conditions: dose 10 nM, read-out: Activity
Method in brief: (§2)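 NCI-60 five-dose screen over 10^-4–10^-8 M (10-fold dilutions). Cells grown in RPMI 1640 with 5% FBS and 2 mM L-glutamine, seeded at 5,000–40,000 cells/well and preincubated 24 h. Drug from DMSO stock, 48 h at 37 °C, 5% CO2. Adherent cells TCA-fixed and stained with 0.4% SRB; A515 read. Percent growth = (Ti−Tz)/(C−Tz)×100, or (Ti−Tz)/Tz×100 when Ti<Tz.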

ACHN = assay: Antiproliferative activity against human ACHN cells assessed as cell growth inhibition by measuring lethal concentration incubated for 48 hrs by sulforhodamine B assay; format: functional; conditions: read-out: LC50 (the source's name)
DU-145 = assay: Antiproliferative activity against human DU-145 cells assessed as cell growth at 0.0001 M incubated for 48 hrs by SRB assay relative to control; format: functional; conditions: read-out: Activity
Method in brief: (§3)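 NCI-60 five-dose screen (10^-4 to 10^-8 M). Cells grown in RPMI 1640 with 5% FBS and 2 mM L-glutamine, plated at 5,000-40,000 cells/well and preincubated 24 h. Drug given from DMSO stock, then 48 h at 37 °C, 5% CO2. For adherent lines, cells fixed with cold TCA, SRB-stained and read at 515 nm. Percent growth taken against time-zero and untreated control.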

OVCAR-8 [2] = assay: Antiproliferative activity against human OVCAR-8 cells assessed as cell growth at 0.0000001 M incubated for 48 hrs by SRB assay relative to control; format: functional; conditions: dose 100 nM, read-out: Activity
SK-OV-3 = assay: Antiproliferative activity against human SK-OV-3 cells assessed as cell growth inhibition by measuring lethal concentration incubated for 48 hrs by sulforhodamine B assay; format: functional; conditions: read-out: LC50 (the source's name)
SK-MEL-2 [3] = assay: Growth inhibition against human SK-MEL-2 cells incubated for 48 hrs by sulforhodamine B assay; format: functional
HL-60 [4] = assay: Antiproliferative activity against human HL-60 cells assessed as cell growth at 0.0001 M incubated for 48 hrs by SRB assay relative to control; format: functional; conditions: read-out: Activity; method in brief: as §3
HL-60 [5] = assay: Antiproliferative activity against human HL-60 cells assessed as cell growth at 0.00001 M incubated for 48 hrs by SRB assay relative to control; format: functional; conditions: read-out: Activity; method in brief: as §3
CCRF-CEM [6] = assay: Antiproliferative activity against human CCRF-CEM cells assessed as cell growth at 0.00001 M incubated for 48 hrs by SRB assay relative to control; format: functional; conditions: read-out: Activity; method in brief: as §2
OVCAR-3 = assay: Antiproliferative activity against human OVCAR-3 cells assessed as cell growth at 0.000001 M incubated for 48 hrs by SRB assay relative to control; format: functional; conditions: read-out: Activity
SNB-75 [7] = assay: Growth inhibition against human SNB-75 cells assessed as total growth inhibitory concentration incubated for 48 hrs by sulforhodamine B assay; format: functional
OVCAR-8 [8] = assay: Antiproliferative activity against human OVCAR-8 cells assessed as cell growth at 0.00001 M incubated for 48 hrs by SRB assay relative to control; format: functional; conditions: read-out: Activity
COLO 205 [9] = assay: Antiproliferative activity against human COLO 205 cells assessed as cell growth at 0.00000001 M incubated for 48 hrs by SRB assay relative to control; format: functional; conditions: dose 10 nM, read-out: Activity; method in brief: as §2
CCRF-CEM [10] = assay: Antiproliferative activity against human CCRF-CEM cells assessed as cell growth at 0.0000001 M incubated for 48 hrs by SRB assay relative to control; format: functional; conditions: dose 100 nM, read-out: Activity; method in brief: as §2
EKVX = assay: Antiproliferative activity against human EKVX cells assessed as cell growth at 0.000001 M incubated for 48 hrs by SRB assay relative to control; format: functional; conditions: read-out: Activity; method in brief: as §3
SK-MEL-2 [11] = assay: Growth inhibition against human SK-MEL-2 cells assessed as total growth inhibitory concentration incubated for 48 hrs by sulforhodamine B assay; format: functional
A498 = assay: Antiproliferative activity against human A498 cells assessed as cell growth at 0.00001 M incubated for 48 hrs by SRB assay relative to control; format: functional; conditions: read-out: Activity; method in brief: as §2
Hs-578T = assay: Antiproliferative activity against human Hs-578T cells assessed as cell growth at 0.0000001 M incubated for 48 hrs by SRB assay relative to control; format: functional; conditions: dose 100 nM, read-out: Activity
Method in brief: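 NCI-60 five-dose mode, 10^-4 to 10^-8 M in 10-fold steps. RPMI 1640, 5% FBS, 2 mM L-glutamine; 24 h preincubation, then 48 h drug exposure at 37 °C. Stocks in DMSO at 400× the top concentration, diluted in medium with gentamicin. TCA fixation, SRB staining, absorbance at 515 nm. Percent growth from time-zero (Tz), control (C) and test (Ti) readings.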

UACC-62 = assay: Antiproliferative activity against human UACC-62 cells assessed as cell growth inhibition by measuring lethal concentration incubated for 48 hrs by sulforhodamine B assay; format: functional; conditions: read-out: LC50 (the source's name); method in brief: as §1
Calf thymus DNA = assay: Binding affinity to calf thymus DNA assessed as fluorescence quenching intensity at 5 uM at temperature of 298 K by fluorescence spectroscopic method relative to control; format: nucleic-acid assay; conditions: Bos taurus
SK-MEL-2 [12] = assay: Antiproliferative activity against human SK-MEL-2 cells assessed as cell growth at 0.000001 M incubated for 48 hrs by SRB assay relative to control; format: functional; conditions: read-out: Activity
COLO 205 [13] = assay: Antiproliferative activity against human COLO 205 cells assessed as cell growth at 0.0000001 M incubated for 48 hrs by SRB assay relative to control; format: functional; conditions: dose 100 nM, read-out: Activity; method in brief: as §2
MDA-MB-468 = assay: Antiproliferative activity against human MDA-MB-468 cells assessed as cell growth inhibition by measuring lethal concentration incubated for 48 hrs by sulforhodamine B assay; format: functional; conditions: read-out: LC50 (the source's name)
CCRF-CEM [14] = assay: Growth inhibition against human CCRF-CEM cells assessed as total growth inhibitory concentration incubated for 48 hrs by sulforhodamine B assay; format: functional
MOLT-4 = assay: Antiproliferative activity against human MOLT-4 cells assessed as cell growth at 0.0000001 M incubated for 48 hrs by SRB assay relative to control; format: functional; conditions: dose 100 nM, read-out: Activity

Structure (SMILES)	growth at 100 µM (SNB-75 [1])	CC50 (NCI-H460)	growth at 0.01 µM (NCI-H322M)	CC50 (UO-31)	growth at 10 µM (NCI-H23)	growth at 0.01 µM (786-0)	CC50 (ACHN)	growth at 100 µM (DU-145)	growth at 0.1 µM (OVCAR-8 [2])	CC50 (SK-OV-3)	GI50 (SK-MEL-2 [3])	growth at 100 µM (HL-60 [4])	growth at 10 µM (HL-60 [5])	growth at 10 µM (CCRF-CEM [6])	growth at 1 µM (OVCAR-3)	TGI (SNB-75 [7])	growth at 10 µM (OVCAR-8 [8])	growth at 0.01 µM (COLO 205 [9])	growth at 0.1 µM (CCRF-CEM [10])	growth at 1 µM (EKVX)	further results
c1ccc(Cn2cnc3ccc(-c4nc(-c5ccc6c(c5)ncn6C5CCCCC5)cn5ccnc45)cc32)cc1	-47%	> 100 µM	97%	> 100 µM	-46%	86%	> 100 µM	-8%	114%	> 100 µM	2.02 µM	-18%	-24%	8%	94%	2.89 µM	-23%	95%	113%	76%	TGI (SK-MEL-2 [11]): 4.85 µM; growth at 10 µM (A498): -79%; growth at 0.1 µM (Hs-578T): 104%; CC50 (UACC-62): > 100 µM; Activity (Calf thymus DNA): 35%; growth at 1 µM (SK-MEL-2 [12]): 90%; growth at 0.1 µM (COLO 205 [13]): 99%; CC50 (MDA-MB-468): > 100 µM; TGI (CCRF-CEM [14]): > 100 µM; growth at 0.1 µM (MOLT-4): 114%
COc1ccc(-c2cn3ccnc3c(-c3ccc4ncn(C5CCCCC5)c4c3)n2)cc1	11%	> 100 µM	92%	> 100 µM	13%	87%	> 100 µM	17%	106%	> 100 µM	0.944 µM	-7%	-22%	16%	19%	> 100 µM	8%	96%	107%	73%	TGI (SK-MEL-2 [11]): > 100 µM; growth at 10 µM (A498): 8%; growth at 0.1 µM (Hs-578T): 102%; CC50 (UACC-62): > 100 µM; Activity (Calf thymus DNA): 75%; growth at 1 µM (SK-MEL-2 [12]): 49%; growth at 0.1 µM (COLO 205 [13]): 102%; CC50 (MDA-MB-468): > 100 µM; TGI (CCRF-CEM [14]): > 100 µM; growth at 0.1 µM (MOLT-4): 109%
